Each structure is given as a SMILES string.

In series [1] the test system is HepG2. As to the kind of experiment: Cytotoxicity against human HepG2 cells assessed as cell viability after 48 hrs by alamar blue assay. In kind it is functional, cell-based. The note with it: for IC50: HepG2, 48 h. In a few lines:
(§1)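 Alamar Blue viability assay on the human cell line named (origins given: HT-29 colorectal adenocarcinoma, HepG2 hepatocellular carcinoma, LAMA-84 myeloid leukemia, A549 lung adenocarcinoma, PC3 prostate metastasis, MCF-7 breast adenocarcinoma, ARPE-19 retinal pigment epithelium, BJ skin fibroblast). Exposure was 48 h. Sterol stocks were made in DMSO. IC50 is the concentration inhibiting 50% of cellular growth, given as the mean of at least three separate experiments.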

Series [2] deals with BJ. Put plainly: Cytotoxicity against human BJ cells assessed as cell viability after 48 hrs by alamar blue assay. It is filed as cell-based. As to conditions: for IC50: Homo sapiens, BJ; for Activity: human, bj. In a few lines: as §1
The nature of series [3]: Cytotoxicity against human ARPE19 cells assessed as cell viability after 48 hrs by alamar blue assay. In kind it is cell-based, ARPE-19. The note with it: for IC50: Homo sapiens, ARPE-19, 48 h; for Activity: human, arpe-19, 48 h. The procedure, abridged:
as §1
(In general: Alamar Blue is a resazurin reagent that responds to reducing activity.)

The test system of series [4] is HT-29. Put plainly: Selectivity index, ratio of IC50 for human ARPE19 cells to IC50 for human HT-29 cells. In kind it is functional.
Series [5] concerns LAMA-84. Put plainly: Cytotoxicity against human LAMA-84 cells assessed as cell viability after 48 hrs by alamar blue assay. It is filed as functional, cell-based. The note with it: for IC50: LAMA-84, 48 h. The procedure, abridged:
as §1

In series [6] the test system is HT-29. Put plainly: Cytotoxicity against human HT-29 cells assessed as cell viability after 48 hrs by alamar blue assay. In kind it is functional, cell-based. As to conditions: for IC50: HT-29, 48 h. In a few lines: as §1
Series [7] deals with PC-3. Put plainly: Cytotoxicity against human PC3 cells assessed as cell viability after 48 hrs by alamar blue assay. As to conditions: for IC50: PC-3, 48 h. It is filed as functional, cell-based. The procedure, abridged:
as §1

Series [8] relates to SH-SY5Y. As to the kind of experiment: Cytotoxicity against human SH-SY5Y cells assessed as cell viability after 48 hrs by alamar blue assay. In kind it is functional, cell-based. The procedure, abridged:
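SH-SY5Y cells grown in DMEM/F12 (1:1) with L-glutamine, 10% heat-inactivated FBS, 100 units/mL penicillin and 0.1 mg/mL streptomycin, pH 7.4. Seeded at 5 10^3 cells/well and exposed to the sterols (DMSO stocks) for 48 h. Alamar Blue read-out. IC50 is the concentration inhibiting 50% of growth, mean of at least three separate experiments.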

In series [9] the test system is A549. As to the kind of experiment: Cytotoxicity against human A549 cells assessed as cell viability after 48 hrs by alamar blue assay. The note with it: for IC50: A549, 48 h. In kind it is functional, cell-based. In a few lines: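 Alamar Blue viability assay on the human cell line named (origins given: HT-29 colorectal adenocarcinoma, HepG2 hepatocellular carcinoma, LAMA-84 myeloid leukemia, A549 lung adenocarcinoma, PC3 prostate metastasis, MCF-7 breast adenocarcinoma, ARPE-19 retinal pigment epithelium, BJ skin fibroblast). Exposure was 48 h. Sterol stocks were made in DMSO.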

Series [10] relates to HT-29. As to the kind of experiment: Cytotoxicity against human HT-29 cells assessed as inhibition of cell growth after 96 hrs by alamar blue assay. In kind it is functional, cell-based. The note with it: HT-29, 96 h. The procedure, abridged: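 HT-29 and ARPE-19 cells exposed for 96 h. ARPE-19 seeded at 5 10^3 cells/well for this period. Sterol stocks in DMSO. Viability by Alamar Blue. IC50 is the concentration inhibiting 50% of cellular growth, mean of at least three separate experiments.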

The subject of series [11] is MCF7. Put plainly: Cytotoxicity against human MCF7 cells assessed as cell viability after 48 hrs by alamar blue assay. The note with it: for IC50: MCF7, 48 h. It is filed as functional, cell-based. The procedure, abridged: as §1

By IC50 is commonly meant the concentration at which inhibition is half-maximal. Regarding `CO[C@@H]1C[C@H]2[C@@H]3CC[C@H]([C@H](C)CCCC(C)C)[C@@]3(C)CC[C@@H]2[C@@]2(C)CC[C@H](O)C[C@]12O`, the IC50 in series [1] came out at 13.3 µM; in series [2] it was 17.4 µM; in [3], 25.8 µM; in series [5], 4.3 µM; in series [6], 10 µM; in [7] it was 17.4 µM. In addition, the “Ratio IC50” value in series [4] was found to be 2.58.
Consider `COc1cccc2c1C(=O)c1c(O)c3c(c(O)c1C2=O)C[C@@](O)(C(=O)CO)C[C@@H]3O[C@H]1C[C@H](N)[C@H](O)[C@H](C)O1` [DOXORUBICIN], for which the IC50 in series [8] came out at 0.5 µM.
As for `CO[C@]12C[C@@H](O)CC[C@]1(C)[C@H]1CC[C@]3(C)[C@@H]([C@H](C)CCCC(C)C)CC[C@H]3[C@@H]1C[C@H]2O`, the IC50 in series [6] was found to be 36.1 µM.
Take `CC(C)CCC[C@@H](C)[C@H]1CC[C@H]2[C@@H]3C[C@@H](O)[C@@]4(O)C[C@@H](O)CC[C@]4(C)[C@H]3CC[C@]12C` [CHOLESTAN-3beta,5alpha,6beta-TRIOL]: in series [4], the “Ratio IC50” value was determined as 1.48. Also, the IC50 in [8] came to 17.2 µM.
With `CC(C)CCC[C@@H](C)[C@H]1CC[C@H]2[C@@H]3C(=O)C(O)=C4C[C@@H](O)CC[C@]4(C)[C@H]3CC[C@]12C`, the half-inhibitory concentration (IC50) in series [6] is 36.7 µM.
On to `CC(=O)O[C@H]1CC[C@]2(C)[C@H]3CC[C@]4(C)[C@@H]([C@H](C)CCCC(C)C)CC[C@H]4[C@@H]3[C@@H](OC(C)=O)C(=O)[C@@]2(O)C1`, for which, in [6], the 50% inhibitory concentration (IC50) worked out at 27.2 µM.
In the case of `CCCO[C@@H]1C[C@H]2[C@@H]3CC[C@H]([C@H](C)CCCC(C)C)[C@@]3(C)CC[C@@H]2[C@@]2(C)CC[C@H](O)C[C@]12O`, in [6], the half-maximal inhibitory concentration (IC50) is 25.9 µM.
In the case of `CC(C)CCC[C@@H](C)[C@H]1CC[C@H]2[C@@H]3CC[C@@]4(O)[C@@H](O)[C@@H](O)CC[C@]4(C)[C@H]3CC[C@]12C`, the 50% inhibitory concentration (IC50) in [1] is 34.4 µM; in [6], 34 µM; in series [9], 31.8 µM; in series [7] it was 35.1 µM.
In the case of `CC(=O)N[C@@H]1C[C@H]2[C@@H]3CC[C@H]([C@H](C)CCCC(C)C)[C@@]3(C)CC[C@@H]2[C@@]2(C)CC[C@H](O)C[C@]12O`, the concentration for half-maximal inhibition (IC50) in series [1] came to 11.6 µM; in series [3] it was 19 µM; in series [6] it was 14.5 µM; in series [9], 14.5 µM; in [7], 19.2 µM. The “Ratio IC50” value in [4] amounted to 1.31.
Take `CC(C)CCC[C@@H](C)[C@H]1CC[C@H]2[C@@H]3C/C(=N\O)[C@@]4(O)C[C@@H](O)CC[C@]4(C)[C@H]3CC[C@]12C`: the IC50 in series [1] stood at 13.2 µM; in series [2], 17.1 µM; in series [3], 23.7 µM; in [6] it was 11.9 µM; in [9], 15 µM; in series [7], 15 µM. Moreover, the half-inhibitory concentration (IC50) in series [8] is 16.8 µM. Moreover, the “Ratio IC50” value in series [4] is on record as 1.99.
Take `CC(C)CCC[C@@H](C)[C@H]1CC[C@H]2[C@@H]3CC(=O)[C@@]4(O)C[C@@H](O)CC[C@]4(C)[C@H]3CC[C@]12C`: in series [3], the IC50 came to 33.9 µM. Also, in series [4], the “Ratio IC50” value stood at 1.99.
For the molecule `CC(C)CCC[C@@H](C)[C@H]1CC[C@H]2[C@@H]3C(=O)[C@H](O)[C@@]4(O)C[C@@H](O)CC[C@]4(C)[C@H]3CC[C@]12C`, the values for the 50% inhibitory concentration (IC50) in series [3] and in series [6] were 25.7 µM and 15.2 µM, respectively. In series [4], the “Ratio IC50” value is listed as 1.69.
In the case of `CC(=O)O[C@H]1C=C2C[C@@H](O)CC[C@]2(C)[C@H]2CC[C@]3(C)[C@@H]([C@H](C)CCCC(C)C)CC[C@H]3[C@H]12`, the results for the half-inhibitory concentration (IC50) in series [10] and in series [6] were 24.6 µM and 26.8 µM, respectively.
On to `CC(=O)O[C@H]1CC[C@]2(C)[C@H]3CC[C@]4(C)[C@@H]([C@H](C)CCCC(C)C)CC[C@H]4[C@@H]3[C@@H](OC(C)=O)[C@@H](OC(C)=O)[C@@]2(O)C1`, for which the half-inhibitory concentration (IC50) in series [10] came out at 26.7 µM; in series [6], 27 µM.
On to `CC(C)CCC[C@@H](C)[C@H]1CC[C@H]2[C@@H]3[C@@H](O)[C@H](O)[C@H]4C[C@@H](O)CC[C@]4(C)[C@H]3CC[C@]12C`, for which the IC50 in series [3] was determined as 19.1 µM; in series [6] it was 14.9 µM. Further, the “Ratio IC50” value in [4] turned out to be 1.28.
Take `CC(C)CCC[C@@H](C)[C@H]1CC[C@H]2[C@@H]3C(=O)C=C4C[C@@H](O)CC[C@]4(C)[C@H]3CC[C@]12C` [7-OXOCHOLESTEROL]: in [3], the IC50 turned out to be 32.3 µM. The “Ratio IC50” value in series [4] is 1.26.
`CC(C)CCC[C@@H](C)[C@H]1CC[C@H]2[C@@H]3[C@@H](O)[C@@H](O)[C@@]4(O)C[C@@H](O)CC[C@]4(C)[C@H]3CC[C@]12C`: the inhibition entry in series [1], in [5], in series [6], in series [11], in [9] and in series [7] was “Dose-dependent effect” each time. Besides, the inhibition result in series [8] is “Dose-dependent effect”. In addition, the IC50 in [1] came to 13.8 µM; in series [2] it was 19.3 µM; in [3], 21.4 µM; in [5], 5.1 µM; in series [6], 13.9 µM; in series [11] it was 13.1 µM. Moreover, the results for the concentration for half-maximal inhibition (IC50) in series [9], in series [7] and in series [8] were 17.3 µM, 17.4 µM and 20.2 µM, respectively. For the same molecule, the Activity result in series [2] and in [3] was “Non-toxic” each time. The “Ratio IC50” value in series [4] was 1.54.
Take `CC(C)CCC[C@@H](C)[C@H]1CC[C@H]2[C@@H]3C[C@@H](O)[C@@]4(O)[C@@H](O)[C@@H](O)CC[C@]4(C)[C@H]3CC[C@]12C`: the inhibition entry in [1], in series [5], in [6], in series [11], in series [9] and in [7] was “Dose-dependent effect” in each case. Moreover, the inhibition entry in [8] is “Dose-dependent effect”. The IC50 in [1] was found to be 12.7 µM; in series [2], 17.8 µM; in series [3], 20.4 µM; in series [5], 5.1 µM; in series [6] it was 9.1 µM; in series [11], 14.5 µM. Further, the results for the 50% inhibitory concentration (IC50) in [7] and in series [8] were 17.1 µM and 14.5 µM, respectively. Also, the Activity entry in series [2] and in [3] was “Non-toxic” each time. The “Ratio IC50” value in series [4] is given as 2.24.
Turning to `CC(C)CCC[C@@H](C)[C@H]1CC[C@H]2[C@@H]3[C@@H](O)C=C4[C@@H](O)[C@@H](O)CC[C@]4(C)[C@H]3CC[C@]12C`, the results for the half-maximal inhibitory concentration (IC50) in [3] and in series [6] were 25.6 µM and 15.4 µM, respectively. Besides, the “Ratio IC50” value in [4] came to 1.66.
Regarding `CC(=O)O[C@@H]1[C@H]2[C@@H]3CC[C@H]([C@H](C)CCCC(C)C)[C@@]3(C)CC[C@@H]2[C@@]2(C)CC[C@H](O)C[C@]2(O)[C@@H]1O`, the results for the half-inhibitory concentration (IC50) in [10], in [3] and in series [6] were 15.5 µM, 15.8 µM and 17 µM, respectively. Further, in series [4], the “Ratio IC50” value is 0.93.
Taken in the same sequence, the figures for `CC(=O)O[C@H]1CC[C@]2(C)[C@H]3CC[C@]4(C)[C@@H]([C@H](C)CCCC(C)C)CC[C@H]4[C@@H]3C[C@@H](O)[C@@]2(O)[C@H]1O` were 14.2 µM, 28.8 µM, 17.7 µM and 1.63.
Consider `CCCCCCCCCCCC(=O)O[C@H]1CC[C@@]2(C)C(=C[C@H](O)[C@H]3[C@@H]4CC[C@H]([C@H](C)CCCC(C)C)[C@@]4(C)CC[C@@H]32)C1`, for which the 50% inhibitory concentration (IC50) in [10] and in series [6] was greater than 50 µM in each case.
For the molecule `CC(C)CCC[C@@H](C)[C@H]1CC[C@H]2[C@@H]3[C@@H](O)C=C4C[C@@H](O)CC[C@]4(C)[C@H]3CC[C@]12C`, in series [4], the “Ratio IC50” value is given as 3.13. Also, the concentration for half-maximal inhibition (IC50) in [8] was 16.4 µM.

For the origin of these results see ChEMBL document CHEMBL1821637, “Selective cytotoxicity of oxysterols through structural modulation on rings A and B. Synthesis, in vitro evaluation, and SAR” (J Med Chem, 2011).
